Data from ChEMBL document CHEMBL1134616, “Novel 7-oxyiminomethyl derivatives of camptothecin with potent in vitro and in vivo antitumor activity” (J Med Chem, 2001).
pIC50: −log10 of the molar value.

How the values were obtained:
[1] = Cytotoxicity against human non-small-cell lung carcinoma cell line H460 (NSCLC-H460); format: functional, cell-based
How it was run: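 Logarithmically growing cells were seeded in duplicate, exposed to drug for 1 h starting 24 h after seeding, and counted by Coulter counter 72 h after exposure. Drug was dissolved in DMSO before dilution. The IC50 is the concentration giving a 50% decrease in growth relative to untreated control.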

[2] = Complete response in mice bearing lung carcinoma LX-1 at a oral dose of 15 mg/kg; format: functional, Mus musculus
How it was run: (§1)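 Nude athymic CD1 mice, 8–10 weeks old, carrying serially passaged human lung tumor fragments implanted s.c. in both flanks. Oral dosing in 10 mL/kg on a q4dx4 schedule, begun once tumors were visible but not yet measurable. Complete response means no detectable tumor for at least 10 days after the end of treatment.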

[3] = Percentage inhibition of tumor volume in treated versus control mice bearing lung carcinoma LX-1 at a oral dose of 15 mg/kg; format: functional; conditions: Mus musculus
How it was run: (§2)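 Nude athymic CD1 mice, 8–10 weeks old, with human lung tumor fragments implanted s.c. in both flanks. Oral dosing in 10 mL/kg, q4dx4, started when tumors were visible but not measurable. Tumor volume = d²×D/2 from caliper diameters. Percent inhibition of treated versus control volume taken 7–10 days after the last dose. Volumes compared by Student's t test, P<0.05.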

[4] = (§3) No. of dead mice/ total No. of mice with human Non-Small-Cell tumor xenograft at a oral dose of 9 mg/kg; format: ADME, organism-based; parameters: dose 9 mg/kg, route oral; conditions: in vivo
How it was run: (§4)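 Human lung tumor s.c. xenografts (fragments, both flanks) in nude athymic CD1 mice aged 8–10 weeks. Oral q4dx4 dosing at 10 mL/kg, begun when tumors were visible but not measurable. Toxicity is recorded as the number of dead mice over the total number of treated mice.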

NCI-H460 [5] = experiment: as §3; format: ADME, organism-based; parameters: dose 9 mg/kg, route oral; conditions: in vivo; how it was run: as §4
NCI-H460 [6] = experiment: Percentage inhibition of tumor volume in treated versus control mice against human Non-Small-Cell tumor xenograft at a oral dose of 9 mg/kg; format: functional; conditions: Mus musculus; how it was run: as §2
NCI-H460 [7] = experiment: Percentage of body weight loss of CD1 mice after treatment with compound; format: functional, Homo sapiens
How it was run: (§5)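 Nude athymic CD1 mice, 8–10 weeks old, bearing s.c. human lung tumor xenografts in both flanks. Given oral drug in 10 mL/kg on a q4dx4 schedule, beginning when tumors were visible but not measurable. Read-out is percent body weight loss after drug treatment.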

[8] = No. of dead mice/ total No. of mice bearing lung carcinoma LX-1 at a oral dose of 15 mg/kg; format: ADME, organism-based; parameters: dose 15 mg/kg, route oral; conditions: mouse, in vivo; how it was run: as §4
NCI-H460 [9] = experiment: Complete response in CD1 mice with human Non-Small-Cell tumor at a oral dose of 5 mg/kg after treatment with compound; format: functional; how it was run: as §1
NCI-H460 [10] = experiment: Percentage inhibition of tumor volume in treated versus control mice against human Non-Small-Cell tumor xenograft at a oral dose of 15 mg/kg; format: functional; conditions: Mus musculus; how it was run: as §2
[11] = Percentage of body weight loss CD1 mice with human Non-Small-Cell tumor xenograft at a oral dose of 9 mg/kg; format: functional; conditions: dose 15 mg/kg, in the assay text read “oral dose of 15 mg/kg” for “oral dose of 9 mg/kg”; how it was run: as §5
NCI-H460 [12] = experiment: Log 10 cell kill induced in mice with human Non-Small-Cell tumor xenograft at a oral dose of 5 mg/kg; format: functional
How it was run: (§6)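 Nude athymic CD1 mice, 8–10 weeks, carrying s.c. human lung tumor fragments in both flanks. Given per os on a q4dx4 schedule at 10 mL/kg, starting when tumors were visible but not measurable. Volume = d²×D/2. Log10 cell kill = T−C/3.32 × tumor doubling time, where T and C are the days for treated and control tumors to reach a mean volume of 1000 mm³.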

NCI-H460 [13] = experiment: Percentage of body weight loss in CD1 mice with human Non-Small-Cell tumor xenograft at a oral dose of 5 mg/kg; format: functional; how it was run: as §5
[14] = Percentage of body weight loss in mice bearing lung carcinoma LX-1 at a oral dose of 15 mg/kg; format: functional, Mus musculus; how it was run: as §5
NCI-H460 [15] = experiment: Complete response in CD1 mice with human Non-Small-Cell tumor at a oral dose of 15 mg/kg after treatment with compound; format: functional
How it was run: (§7)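 Nude athymic CD1 mice, 8–10 weeks old, bearing s.c. human lung tumor xenografts (tumor fragments implanted in both flanks). Oral dosing on a q4dx4 schedule at 10 mL/kg, starting when tumors were visible but not measurable. A complete response was scored as no evidence of tumor for at least 10 days after the end of treatment.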

Homo sapiens = experiment: Percentage inhibition of tumor volume in treated versus control mice against human Non-Small-Cell tumor xenograft at a oral dose of 5 mg/kg; format: functional; how it was run: as §2
NCI-H460 [16] = experiment: Complete response in CD1 mice with human Non-Small-Cell tumor xenograft at a oral dose of 9 mg/kg; format: functional; how it was run: as §1
NCI-H460 [17] = experiment: Complete response in CD1 mice with human Non-Small-Cell tumor at a oral dose of 9 mg/kg after treatment with compound; format: functional; how it was run: as §7
NCI-H460 [18] = experiment: No. of dead mice/ total no of mice with human Non-Small-Cell tumor xenograft at a oral dose of 5 mg/kg; format: ADME, organism-based; parameters: dose 5 mg/kg, route oral; conditions: in vivo; how it was run: as §4
NCI-H460 [19] = experiment: Complete response CD1 mice with human Non-Small-Cell tumor xenograft at a oral dose of 15 mg/kg; format: functional; how it was run: as §1
[20] = Log 10 cell kill induced in mice bearing lung carcinoma LX-1 at a oral dose of 15 mg/kg; format: functional, Mus musculus; how it was run: as §6

CC[C@@]1(O)C(=O)OCc2c1cc1n(c2=O)Cc2c-1nc1ccccc1c2/C=N/OCC(=O)O
pIC50 [1]: 5.63

CC[C@@]1(O)C(=O)OCc2c1cc1n(c2=O)Cc2c-1nc1ccc(OC)cc1c2/C=N/OC(C)(C)C
pIC50 [1]: 7.15

CC[C@@]1(O)C(=O)OCc2c1cc1n(c2=O)Cc2c-1nc1ccccc1c2/C=N/OC(=O)c1ccccc1
pIC50 [1]: 5.75

CC[C@@]1(O)C(=O)OCc2c1cc1n(c2=O)Cc2c-1nc1ccccc1c2/C=N/OCC(=O)NCCCNS(=O)(=O)c1ccccc1[N+](=O)[O-]
pIC50 [1]: 5.52

CC[C@@]1(O)C(=O)OCc2c1cc1n(c2=O)Cc2c-1nc1ccccc1c2/C=N/OC
pIC50 [1]: 7.40

CC[C@@]1(O)C(=O)OCc2c1cc1n(c2=O)Cc2c-1nc1ccccc1c2/C=N/OC(C)(C)C(=O)OC(C)(C)C
pIC50 [1]: 6.85

CC[C@@]1(O)C(=O)OCc2c1cc1n(c2=O)Cc2c-1nc1ccccc1c2/C=N/OCc1ccccc1
pIC50 [1]: 7.52

CC[C@@]1(O)C(=O)OCc2c1cc1n(c2=O)Cc2c-1nc1ccccc1c2/C=N/OCc1ccc(N)cc1
pIC50 [1]: 7.60

CC[C@@]1(O)C(=O)OCc2c1cc1n(c2=O)Cc2c-1nc1ccccc1c2/C=N/OCc1ncc[nH]1
pIC50 [1]: 6.68

CC[C@@]1(O)C(=O)OCc2c1cc1n(c2=O)Cc2c-1nc1ccccc1c2/C(=N/O)c1ccccc1
pIC50 [1]: 5.29

CC[C@@]1(O)C(=O)OCc2c1cc1n(c2=O)Cc2c-1nc1ccc(O)cc1c2/C=N/OC(C)(C)C
pIC50 [1]: 6.89

C=CCO/N=C/c1c2c(nc3ccccc13)-c1cc3c(c(=O)n1C2)COC(=O)[C@]3(O)CC
pIC50 [1]: 7.22

CC[C@@]1(O)C(=O)OCc2c1cc1n(c2=O)Cc2c-1nc1ccccc1c2/C=N/OCc1c2ccccc2cc2ccccc12
pIC50 [1]: 6.72

CC[C@@]1(O)C(=O)OCc2c1cc1n(c2=O)Cc2c-1nc1ccccc1c2/C=N/OCCN(C)C
pIC50 [1]: 6.52

CC[C@@]1(O)C(=O)OCc2c1cc1n(c2=O)Cc2c-1nc1ccccc1c2/C=N/Oc1ccccc1
pIC50 [1]: 6.80

CC[C@@]1(O)C(=O)OCc2c1cc1n(c2=O)Cc2c-1nc1ccccc1c2/C=N/OCc1ccc(-c2ccccc2)cc1
pIC50 [1]: 6.55

CC[C@@]1(O)C(=O)OCc2c1cc1n(c2=O)Cc2c-1nc1ccccc1c2/C=N/OC(C)(C)CO
pIC50 [1]: 6.47

CC[C@@]1(O)C(=O)OCc2c1cc1n(c2=O)Cc2c-1nc1ccc(O)cc1c2/C=N/OC
pIC50 [1]: 6.70

CC[C@@]1(O)C(=O)OCc2c1cc1n(c2=O)Cc2c-1nc1ccccc1c2/C=N/OCC(=O)NCCCNC(=O)OC(C)(C)C
pIC50 [1]: 5.77

CC[C@@]1(O)C(=O)OCc2c1cc1n(c2=O)Cc2c-1nc1ccccc1c2/C=N/OC[C@H]1O[C@@H]2OC(C)(C)O[C@@H]2[C@H]2OC(C)(C)O[C@H]21
pIC50 [1]: 6.44

CC[C@@]1(O)C(=O)OCc2c1cc1n(c2=O)Cc2c-1nc1ccccc1c2/C=N/OCC(=O)NCCCN
pIC50 [1]: 5.28

CC[C@@]1(O)C(=O)OCc2c1cc1n(c2=O)Cc2c-1nc1ccccc1c2/C(C)=N/OCc1ccccc1
pIC50 [1]: 6.89

CC[C@@]1(O)C(=O)OCc2c1cc1n(c2=O)Cc2c-1nc1ccccc1c2/C=N/OCc1c(F)c(F)c(F)c(F)c1F
pIC50 [1]: 7.55

CC[C@@]1(O)C(=O)OCc2c1cc1n(c2=O)Cc2c-1nc1ccccc1c2/C=N/OCc1ccc(C)cc1
pIC50 [1]: 7.70

CC[C@@]1(O)C(=O)OCc2c1cc1n(c2=O)Cc2c-1nc1ccccc1c2/C=N/OCCC1CCCN(C)C1 (some centres undefined)
pIC50 [1]: 7.00

CC[C@@]1(O)C(=O)OCc2c1cc1n(c2=O)Cc2c-1nc1ccccc1c2/C=N/OCC1CO1 (some centres undefined)
pIC50 [1]: 7.70

CC[C@@]1(O)C(=O)OCc2c1cc1n(c2=O)Cc2c-1nc1ccccc1c2/C=N/OC(C)(C)C(=O)O
pIC50 [1]: 4.32

CC[C@@]1(O)C(=O)OCc2c1cc1n(c2=O)Cc2c-1nc1ccccc1c2/C=N/OCCN1CCOCC1
pIC50 [1]: 7.10

CC[C@@]1(O)C(=O)OCc2c1cc1n(c2=O)Cc2c(/C=N/OC(C)(C)C)c3ccccc3[n+]([O-])c2-1
pIC50 [1]: 7.15

CC[C@@]1(O)C(=O)OCc2c1cc1n(c2=O)Cc2c-1nc1ccccc1c2/C=N/O
pIC50 [1]: 7.49

CC[C@@]1(O)C(=O)OCc2c1cc1n(c2=O)Cc2c-1nc1ccccc1c2/C=N/OCc1ccncc1
pIC50 [1]: 7.52

CC[C@@]1(O)C(=O)OCc2c1cc1n(c2=O)Cc2c-1nc1ccccc1c2/C=N/OC(c1ccccc1)(c1ccccc1)c1ccccc1
pIC50 [1]: 5.84

CC[C@@]1(O)C(=O)OCc2c1cc1n(c2=O)Cc2c(/C=N/OC)c3ccccc3[n+]([O-])c2-1
pIC50 [1]: 5.62

CC[C@@]1(O)C(=O)OCc2c1cc1n(c2=O)Cc2c-1nc1ccccc1c2/C=N/OCCN
pIC50 [1]: 6.31

CC[C@@]1(O)C(=O)OCc2c1cc1n(c2=O)Cc2c-1nc1ccccc1c2/C=N/OCc1ccc([N+](=O)[O-])cc1
pIC50 [1]: 7.77

CC[C@@]1(O)C(=O)OCc2c1cc1n(c2=O)Cc2c-1nc1ccccc1c2/C=N/OCC1O[C@H](O)C(O)[C@H](O)[C@H]1O (some centres undefined)
pIC50 [1]: 4.49

CCc1c2c(nc3ccc(O)cc13)-c1cc3c(c(=O)n1C2)COC(=O)[C@]3(O)CC [7-ETHYL-10-HYDROXYCAMPTOTHECIN]
pIC50 [1]: 7.10

CC[C@@]1(O)C(=O)OCc2c1cc1n(c2=O)Cc2cc3ccccc3nc2-1 [CAMPTOTHECIN]
pIC50 [1]: 6.48

CC[C@@]1(O)C(=O)OCc2c1cc1n(c2=O)Cc2cc3c(CN(C)C)c(O)ccc3nc2-1 [TOPOTECAN]
pIC50 [1]: 5.86 | CR [2]: 4 | inhibition in vivo at 15 mg/kg [3]: 99% | Toxicity [4]: 0 | Toxicity (NCI-H460 [5]): 0 | inhibition in vivo at 9 mg/kg (NCI-H460 [6]): 91% | BWL (NCI-H460 [7]): 0% | Toxicity [8]: 0 | CR (NCI-H460 [9]): 0 | inhibition in vivo at 15 mg/kg (NCI-H460 [10]): 98% | BWL [11]: 8% | LCK (NCI-H460 [12]): 1.3 | BWL (NCI-H460 [13]): 0% | BWL [14]: 6% | LCK (NCI-H460 [15]): 2.1 | inhibition in vivo at 5 mg/kg (Homo sapiens): 80% | CR (NCI-H460 [16]): 0 | LCK (NCI-H460 [17]): 1.7 | Toxicity (NCI-H460 [18]): 0 | CR (NCI-H460 [19]): 0 | LCK [20]: 3.7
